ChEMBL document CHEMBL1130007, “Carbocyclic oxetanocins lacking the C-3' methylene” (1997)
Values after ≈ are worked out from the molar mass of the structure shown.

How the values were obtained:
Assay type in all cases: functional
HeLa [1] = experiment: Minimum inhibitory conc. for 50% inhibition of coxsackie B4 virus induced cytopathicity in HeLa cells; conditions: Homo sapiens
HeLa [2] = experiment: Minimum inhibitory conc. for 50% inhibition of morphology […] in HeLa cells; conditions: Homo sapiens
HeLa [3] = experiment: Minimum inhibitory conc. for 50% inhibition of vesicular stomatitis virus induced cytopathicity in HeLa cells; conditions: Homo sapiens
HeLa [4] = experiment: Minimum inhibitory conc. for 50% inhibition of Polio-1 virus induced cytopathicity in HeLa cells; conditions: Homo sapiens
Vero [5] = experiment: Minimum inhibitory conc. for 50% inhibition of Parainfluenza-3 virus induced cytopathicity in Vero cells; conditions: Chlorocebus sabaeus
Method in brief: (§1)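 Confluent E6SM or Vero monolayers were infected with 100 CCID50 of virus and allowed 1 h of adsorption. Residual virus was then removed. Cultures were incubated with compound in serial dilutions (400, 200, 100, ... µg/mL). Cytopathicity was scored when it was complete in the untreated infected controls.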

Vero [6] = experiment: Minimum inhibitory conc. for 50% inhibition of Reo-1 virus induced cytopathicity in Vero cells; conditions: Chlorocebus sabaeus; method in brief: as §1
Vero [7] = experiment: Minimum inhibitory conc. for 50% inhibition of forest virus induced cytopathicity in Vero cells; conditions: Chlorocebus sabaeus; method in brief: as §1
Vero [8] = experiment: Minimum inhibitory conc. for 50% inhibition of Sindbis virus induced cytopathicity in Vero cells; conditions: Chlorocebus sabaeus; method in brief: as §1
Vero [9] = experiment: Minimum inhibitory conc. for 50% inhibition of alteration of morphology in Vero cells; conditions: Chlorocebus sabaeus
HEL [10] = experiment: Minimum inhibitory conc. for 50% inhibition of CMV (Davis) virus plaque formation in HEL cells; conditions: Homo sapiens
Method in brief: (§2)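 HEL cell cultures were inoculated with 100 CCID50 of virus and allowed 1 h of adsorption. Residual virus was then removed. Cultures were incubated with compound at graded concentrations (400, 200, 100, ... µg/mL). Read-out was virus plaque formation, scored when the infected controls were fully affected. The value is the concentration reducing plaque formation by 50%.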

HEL [11] = experiment: Minimum inhibitory conc. for 50% inhibition of CMV (AD-169) virus plaque formation in HEL cells; conditions: Homo sapiens; method in brief: as §2
E6SM [12] = experiment: Minimum inhibitory conc. for 50% inhibition of HSV-2 (G) virus induced cytopathicity in E6SM cells; conditions: Homo sapiens; method in brief: as §1
E6SM [13] = experiment: Minimum inhibitory conc. for 50% inhibition of TK HSV-1 (B2006) virus induced cytopathicity in E6SM cells; conditions: Homo sapiens; method in brief: as §1
E6SM [14] = experiment: Minimum inhibitory conc. for 50% inhibition of alteration of morphology in E6SM cells; conditions: Homo sapiens
Method in brief: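 Toxicity in E6SM, HeLa or Vero cultures was judged by microscopically visible alteration of normal cell morphology. The value is the concentration producing this alteration (50%).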

E6SM [15] = experiment: Minimum inhibitory conc. for 50% inhibition of vaccinia virus induced cytopathicity in E6SM cells; conditions: Homo sapiens
E6SM [16] = experiment: Minimum inhibitory conc. for 50% inhibition of vesicular stomatitis virus induced cytopathicity in E6SM cells; conditions: Homo sapiens
E6SM [17] = experiment: Minimum inhibitory conc. for 50% inhibition of HSV-1 (KOS) virus induced cytopathicity in E6SM cells; conditions: Homo sapiens
HEL [18] = experiment: Minimum inhibitory conc. for 50% inhibition of growth in HEL cells; conditions: Homo sapiens
Method in brief: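 HEL cell cytotoxicity was measured as inhibition of normal cell growth. The value is the concentration inhibiting growth by 50%.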

E6SM [19] = experiment: Minimum inhibitory conc. for 50% inhibition of HSV-2 (196) virus induced cytopathicity in E6SM cells; conditions: Homo sapiens; method in brief: as §1
E6SM [20] = experiment: Minimum inhibitory conc. for 50% inhibition of HSV-2 (Lyons) virus induced cytopathicity in E6SM cells; conditions: Homo sapiens; method in brief: as §1
E6SM [21] = experiment: Minimum inhibitory conc. for 50% inhibition of HSV-1 (F) virus induced cytopathicity in E6SM cells; conditions: Homo sapiens; method in brief: as §1
HEL [22] = experiment: Minimum inhibitory conc. for 50% inhibition of TK VZV (07/1) virus plaque formation in HEL cells; conditions: Homo sapiens
HEL [23] = experiment: Minimum inhibitory conc. for 50% inhibition of TK-VZV (YS/R) virus plaque formation in HEL cells; conditions: Homo sapiens
HEL [24] = experiment: Minimum inhibitory conc. for 50% inhibition of VZV (OKA) virus plaque formation in HEL cells; conditions: Homo sapiens
HEL [25] = experiment: Minimum inhibitory conc. for 50% inhibition of VZV (YS) virus plaque formation in HEL cells; conditions: Homo sapiens
E6SM [26] = experiment: Minimum inhibitory conc. for 50% inhibition of HSV-1 (McIntyre) virus induced cytopathicity in E6SM cells; conditions: Homo sapiens

Structure (SMILES)	MIC (HEL [10])	MIC (HEL [11])	MIC (E6SM [12])	MIC (E6SM [13])	MIC (E6SM [14])	MIC (E6SM [15])	MIC (E6SM [16])	MIC (E6SM [17])	MIC (HEL [18])	further results
NC(=O)c1ncn([C@@H]2O[C@H](CO)[C@@H](O)[C@H]2O)n1 [RIBAVIRIN]										MIC (HeLa [1]): 70 µg/mL (≈ 287 µM); MIC (HeLa [2]): > 200 µg/mL; MIC (HeLa [3]): 4 µg/mL (≈ 16.4 µM); MIC (HeLa [4]): 70 µg/mL (≈ 287 µM); MIC (Vero [5]): 70 µg/mL (≈ 287 µM); MIC (Vero [6]): 70 µg/mL (≈ 287 µM); MIC (Vero [7]): 300 µg/mL (≈ 1230 µM); MIC (Vero [8]): 150 µg/mL (≈ 614 µM); MIC (Vero [9]): > 400 µg/mL
Nc1nc2c(ncn2COC(CO)CO)c(=O)[nH]1 [GANCICLOVIR]	0.13 µg/mL (≈ 0.509 µM)	1.5 µg/mL (≈ 5.88 µM)								
Nc1ccn(C[C@@H](CO)OCP(=O)(O)O)c(=O)n1.O.O [CIDOFOVIR]	0.07 µg/mL	0.06 µg/mL								
Nc1nc2c(ncn2COCCO)c(=O)[nH]1 [ACYCLOVIR]			0.07 µg/mL (≈ 0.311 µM)	70 µg/mL (≈ 311 µM)	400 µg/mL (≈ 1780 µM)	> 200 µg/mL	> 200 µg/mL	0.04 µg/mL (≈ 0.178 µM)	> 200 µg/mL	
O=c1[nH]c(=O)n([C@H]2C[C@H](O)[C@@H](CO)O2)cc1/C=C/Br [BRIVUDINE]			> 200 µg/mL	7 µg/mL (≈ 21 µM)	> 400 µg/mL	0.07 µg/mL (≈ 0.21 µM)	> 200 µg/mL	0.004 µg/mL (≈ 0.012 µM)	150 µg/mL (≈ 450 µM)	MIC (E6SM [19]): > 200 µg/mL; MIC (E6SM [20]): 100 µg/mL (≈ 300 µM); MIC (E6SM [21]): 0.01 µg/mL (≈ 0.03 µM); MIC (HEL [22]): 5 µg/mL (≈ 15 µM); MIC (HEL [23]): > 50 µg/mL; MIC (HEL [24]): 0.0008 µg/mL (≈ 0.0024 µM); MIC (HEL [25]): 0.002 µg/mL (≈ 0.006 µM); MIC (E6SM [26]): 0.007 µg/mL (≈ 0.021 µM)
